The values that follow come from ChEMBL document CHEMBL5055621, “Synthesis and Characterization of the Novel Rodent-Active and CNS-Penetrant P2X7 Receptor Antagonist Lu AF27139” (J Med Chem, 2021).

Data set [1] deals with THP-1. The experiment in a line: Antiinflammatory activity against human THP-1 cells assessed as reduction in LPS and BzATP-induced IL-1beta release measured after 50 mins by microplate reader. Type of data set: functional, cell-based. Conditions: THP-1, 50 min. The procedure, abridged:
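THP-1 cells were differentiated with IFN-γ 10 ng/mL for 48 h and primed with LPS (100 ng/mL final) for 3.5 h at 10k cells/well. Compound was added for 20 min, then BzATP (1 mM final) for 30 min at 37 °C. Supernatant IL-1β was read by human AlphaLISA.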

Data set [2] concerns the target T1, P2X purinoceptor 7 (Mus musculus, UniProt Q9Z1M0).
T1 sequence (Q9Z1M0 whole entry): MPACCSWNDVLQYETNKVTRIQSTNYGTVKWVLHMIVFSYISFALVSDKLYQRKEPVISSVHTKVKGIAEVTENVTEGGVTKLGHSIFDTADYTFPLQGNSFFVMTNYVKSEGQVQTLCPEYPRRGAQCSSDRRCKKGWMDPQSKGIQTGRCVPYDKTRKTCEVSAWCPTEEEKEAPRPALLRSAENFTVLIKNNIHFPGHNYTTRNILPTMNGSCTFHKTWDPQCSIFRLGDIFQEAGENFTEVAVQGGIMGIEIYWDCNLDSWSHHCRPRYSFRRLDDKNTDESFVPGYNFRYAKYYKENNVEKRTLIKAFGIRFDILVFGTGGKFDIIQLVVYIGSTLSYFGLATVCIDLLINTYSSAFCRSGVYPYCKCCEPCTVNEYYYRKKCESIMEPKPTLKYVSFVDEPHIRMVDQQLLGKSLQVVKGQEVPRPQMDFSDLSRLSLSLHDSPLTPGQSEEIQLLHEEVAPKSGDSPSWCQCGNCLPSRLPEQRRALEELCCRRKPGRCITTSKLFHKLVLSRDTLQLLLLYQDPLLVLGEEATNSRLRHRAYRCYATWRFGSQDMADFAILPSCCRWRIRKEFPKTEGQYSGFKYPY
The experiment in a line: Displacement of [3H]-A-804598 from mouse P2X7 receptor expressed in HEK293 cell membrane by in vitro binding assay. In kind it is cell membranes.

Data set [3] deals with Adenosine receptor A2a (Homo sapiens) (UniProt P29274). Kind of data set: Displacement of [3H]-CGS 21680 from human recombinant adenosine A2A receptor at 10 uM after 120 mins by scintillation counting analysis relative to control. (In general: Displacement assays read how much labelled ligand stays bound in the presence of the test substance.)
Adenosine receptor A2a (Homo sapiens), sequence (P29274 whole entry): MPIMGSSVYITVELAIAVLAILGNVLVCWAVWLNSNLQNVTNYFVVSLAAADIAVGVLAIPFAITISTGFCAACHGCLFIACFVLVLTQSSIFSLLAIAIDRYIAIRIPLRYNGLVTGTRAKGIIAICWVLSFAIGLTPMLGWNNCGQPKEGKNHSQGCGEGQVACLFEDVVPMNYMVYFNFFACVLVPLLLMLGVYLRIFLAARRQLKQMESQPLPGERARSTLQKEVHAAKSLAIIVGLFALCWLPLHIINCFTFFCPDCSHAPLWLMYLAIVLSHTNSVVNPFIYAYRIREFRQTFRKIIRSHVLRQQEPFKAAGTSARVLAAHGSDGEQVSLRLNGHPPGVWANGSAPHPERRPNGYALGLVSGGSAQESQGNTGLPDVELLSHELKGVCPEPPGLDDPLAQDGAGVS
Data set [4] addresses T2, Cytochrome P450 1A2 (Homo sapiens, UniProt P05177).
T2 sequence (P05177 whole entry): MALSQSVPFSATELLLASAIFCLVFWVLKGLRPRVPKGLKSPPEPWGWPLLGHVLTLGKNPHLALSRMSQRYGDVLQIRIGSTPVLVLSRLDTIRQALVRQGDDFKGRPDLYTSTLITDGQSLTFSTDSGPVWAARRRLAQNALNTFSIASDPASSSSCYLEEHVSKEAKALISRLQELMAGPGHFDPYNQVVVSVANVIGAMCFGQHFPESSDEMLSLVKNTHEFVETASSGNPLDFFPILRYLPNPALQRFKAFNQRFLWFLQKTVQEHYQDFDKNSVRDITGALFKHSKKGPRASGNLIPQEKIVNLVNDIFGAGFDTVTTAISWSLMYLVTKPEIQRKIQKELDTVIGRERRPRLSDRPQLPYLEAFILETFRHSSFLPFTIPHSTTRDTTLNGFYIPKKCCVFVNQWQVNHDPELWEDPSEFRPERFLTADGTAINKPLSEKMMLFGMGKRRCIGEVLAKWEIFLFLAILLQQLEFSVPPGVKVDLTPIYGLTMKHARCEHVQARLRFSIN
Kind of data set: Time dependent inhibition of CYP1A2 (unknown origin) upto 25 uM. In kind it is ADME.

Data set [5] concerns the target Cytochrome P450 2C19 (Homo sapiens, UniProt P33261). The experiment in a line: Time dependent inhibition of CYP2C19 (unknown origin) upto 25 uM. Type of data set: ADME.
The target of data set [6] is T3, Cytochrome P450 2B6 (Homo sapiens, UniProt P20813).
T3 sequence (P20813 whole entry): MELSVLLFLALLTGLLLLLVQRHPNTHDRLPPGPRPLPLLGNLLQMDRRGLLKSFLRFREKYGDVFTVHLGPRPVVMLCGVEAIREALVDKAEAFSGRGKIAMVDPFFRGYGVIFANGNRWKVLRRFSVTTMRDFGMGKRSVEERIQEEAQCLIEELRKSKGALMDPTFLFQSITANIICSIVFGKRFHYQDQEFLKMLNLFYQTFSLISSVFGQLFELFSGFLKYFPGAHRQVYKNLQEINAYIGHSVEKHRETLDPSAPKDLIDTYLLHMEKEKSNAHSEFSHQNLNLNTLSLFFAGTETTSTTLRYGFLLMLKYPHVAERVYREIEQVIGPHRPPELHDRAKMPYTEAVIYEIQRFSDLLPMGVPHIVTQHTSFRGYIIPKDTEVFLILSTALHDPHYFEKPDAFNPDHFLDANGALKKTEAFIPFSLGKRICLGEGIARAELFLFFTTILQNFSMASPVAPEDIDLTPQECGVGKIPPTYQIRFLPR
The experiment in a line: Inhibition of CYP2B6 (unknown origin) upto 25 uM. In kind it is ADME.

Data set [7] can be described thus: Half life in rat at 1 mg/kg, iv and 2 mg/kg, po. In kind it is ADME, organism-based. The following applies: in vivo. The procedure, abridged:
(§1)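 Rats received 1 mg/kg iv or 2 mg/kg po. The plasma concentration–time profile was analysed by a noncompartmental model to give half-life, Cmax, Tmax and absolute oral bioavailability.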

Data set [8] in a line: Tmax in rat at 2 mg/kg, po. In kind it is ADME, organism-based. The following applies: in vivo. The procedure, abridged:
as §1

The nature of data set [9]: Free plasma concentration in rat at 1 mg/kg, po after 1 hr by ex vivo equilibrium dialysis. In kind it is ADME, organism-based. The procedure, abridged:
(§2)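 Male Sprague–Dawley rats were dosed orally at 1–100 mg/kg, and total plasma concentration was measured at 1 and 2 h. This was multiplied by fraction unbound from ex vivo equilibrium dialysis; mean ± SEM, n = 3 animals.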
On the technique in general: In equilibrium dialysis free small molecules cross a membrane that holds back macromolecules.

The nature of data set [10]: Free plasma concentration in rat at 1 mg/kg, po after 2 hrs by ex vivo equilibrium dialysis. Type of data set: ADME, organism-based. The procedure, abridged:
as §2

A short description of data set [11]: Free plasma concentration in rat at 10 mg/kg, po after 2 hrs by ex vivo equilibrium dialysis. Type of data set: ADME, organism-based. The procedure, abridged: as §2
Data set [12] has as its system Mus musculus. The experiment in a line: Toxicity in C57BL/6NCrl mouse assessed as histological changes up to 100 mg/kg, po bid by 14 days exploratory toxicology study. In kind it is organism-based. The following applies: in vivo, 336 h, time 14 day. The procedure, abridged: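 Exploratory 14-day repeat oral toxicity study in mice with dosing twice daily (bid) up to 100 mg/kg. Endpoints were macroscopic pathology, histology and hematology.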

Data set [13] is described as follows: Cmax in male rat at 3 mg/kg, po after 7 days. In kind it is ADME, organism-based. Set-up: dose 3 mg/kg, time 7 day, route po. The following applies: in vivo.
The nature of data set [14]: Tmax in male rat at 3 mg/kg, po after 7 days. The following applies: in vivo, time 7 day. Type of data set: ADME, organism-based.
The nature of data set [15]: AUC (0 to 8 hr) in male rat at 3 mg/kg, po after 7 days. Type of data set: ADME, organism-based. On the set-up: dose 3 mg/kg, time 7 day, route po. The following applies: in vivo. The procedure, abridged: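 Oral dosing in male Sprague-Dawley rats (150−200 g, 7-day acclimation, standard housing) in a 7-day exploratory toxicology study.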
Data set [16] can be described thus: Tmax in male rat at 150 mg/kg, po after 7 days. Type of data set: ADME, organism-based. Conditions: in vivo, time 7 day.
Data set [17] in a line: in vitro. The following applies: rat, liver microsomes.
A short description of data set [18]: AUC (0 to 8 hrs) in female mouse at 100 mg/kg, po after 14 days. The following applies: in vivo.
The nature of data set [19]: AUC (0 to 8 hrs) in female mouse at 100 mg/kg, po administered as single dose. The following applies: in vivo.

Cytochrome P450 2C19, sequence (P33261 whole entry): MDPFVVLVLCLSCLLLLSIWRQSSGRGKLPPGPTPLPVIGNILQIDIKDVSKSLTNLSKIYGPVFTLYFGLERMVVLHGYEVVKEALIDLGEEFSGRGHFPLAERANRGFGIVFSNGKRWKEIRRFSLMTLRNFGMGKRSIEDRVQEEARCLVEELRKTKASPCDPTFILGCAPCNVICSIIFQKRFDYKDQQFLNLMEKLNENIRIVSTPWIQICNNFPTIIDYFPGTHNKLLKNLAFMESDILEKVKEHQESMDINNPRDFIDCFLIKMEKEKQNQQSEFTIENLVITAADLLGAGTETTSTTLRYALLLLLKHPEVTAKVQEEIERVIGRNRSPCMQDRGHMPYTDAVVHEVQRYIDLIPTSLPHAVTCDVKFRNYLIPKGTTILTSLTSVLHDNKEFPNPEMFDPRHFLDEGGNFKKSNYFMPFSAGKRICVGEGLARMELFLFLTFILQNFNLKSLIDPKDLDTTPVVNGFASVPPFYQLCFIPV

For orientation: IC50 means the midpoint of a concentration-inhibition curve. The Ki is a measure of affinity in units of concentration, obtained from inhibition or displacement. The low end stands for a stronger hold on the target, the high end for a looser hold on the target. Broadly, the inhibition is the percentage by which the read-out fell short of the control. One may read the half-life as the time needed for the level to fall by half in the phase considered. Lower therefore signals fast loss. The term Tmax denotes the time from dosing to the highest level. For orientation: Cmax means the highest concentration seen after dosing. The term AUC denotes the area under the concentration-time curve, a measure of exposure. The term CLint scaled denotes a measure of how fast metabolising enzymes remove a compound, apart from limits set by blood flow. The AUC(0-t) is exposure summed from dosing to a finite time, without extrapolation to infinity. As to `O=C(NC[C@H](c1ccc(Cl)cc1)N1CCOCC1)c1sc(-c2ncccn2)nc1C(F)(F)F`, the IC50 in data set [1] turned out to be 38 nM. In data set [2], this compound had an inhibition constant Ki of 180 nM. The inhibition in data set [3] is 34%. For the same compound, the TDI result in data set [4] and in data set [5] was “Not Active” each time. Besides, the “inhibition (INH)” value in data set [6] is on record as “Not Active”. This compound also showed a half-life in [7] of 2.7 h. Besides, the Tmax in data set [8] was found to be 0.58 h; in data set [14] it was 1 h; in [16] it was 4 h. Moreover, the results for the “Cp(f)” value in [9], in data set [10] and in [11] were 22.4 nM, 22.8 nM and 164 nM, respectively. Further, the Activity entry in [12] is on record as “Non-Toxic”. The compound further yielded a Cmax in [13] of 4640 nM. In [15], this compound gave an AUC at 168 h of 7.16 µM·h. Also, the CLint scaled at 1 h, 1 µM in data set [17] was 85 mL/min/kg. Besides, the AUC at 336 h in data set [18] turned out to be 131 µM·h. This compound also registered an exposure AUC(0-t) at 8 h in [19] of 399 µM·h.
